Measured values: ChEMBL document CHEMBL1153088, “Discovery of benzo[g]indol-3-carboxylates as potent inhibitors of microsomal prostaglandin E(2) synthase-1” (Bioorg Med Chem, 2009)
Calls of active or inactive are those of the source. No cut-off for these calls is given here.

What was measured:
[1] = target: T1, Prostaglandin G/H synthase 1 (Ovis aries) (UniProt P05979); assay: Inhibition of ovine COX1 assessed as residual enzyme activity at 10 uM relative to untreated control
T1 sequence (whole entry): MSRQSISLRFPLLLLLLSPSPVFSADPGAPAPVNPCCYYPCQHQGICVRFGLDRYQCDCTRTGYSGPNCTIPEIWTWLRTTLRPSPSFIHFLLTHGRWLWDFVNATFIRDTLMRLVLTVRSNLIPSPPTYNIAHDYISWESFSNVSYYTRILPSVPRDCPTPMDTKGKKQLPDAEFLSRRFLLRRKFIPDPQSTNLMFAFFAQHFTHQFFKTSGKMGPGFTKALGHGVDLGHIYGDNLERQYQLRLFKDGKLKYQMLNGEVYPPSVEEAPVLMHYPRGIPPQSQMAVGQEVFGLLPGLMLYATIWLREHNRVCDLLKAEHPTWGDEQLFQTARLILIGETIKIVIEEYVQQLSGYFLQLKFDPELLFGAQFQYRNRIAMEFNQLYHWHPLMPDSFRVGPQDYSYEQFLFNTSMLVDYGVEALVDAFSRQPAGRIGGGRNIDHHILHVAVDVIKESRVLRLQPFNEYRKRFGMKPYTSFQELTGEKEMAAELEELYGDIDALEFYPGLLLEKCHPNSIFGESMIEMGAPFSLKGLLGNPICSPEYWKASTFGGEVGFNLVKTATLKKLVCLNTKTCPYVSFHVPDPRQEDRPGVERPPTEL
Outline: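 Purified ovine COX-1 (50 units) in 1 ml of 100 mM Tris pH 8 containing 5 mM glutathione, 5 µM hemoglobin and 100 µM EDTA was preincubated with compound for 5 min at 4 °C and prewarmed 60 s at 37 °C. The reaction was started with 5 µM AA and run 5 min at 37 °C, and 12-HHT was analysed by HPLC.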

[2] = target: T2, Prostaglandin E synthase (Homo sapiens) (UniProt O14684); assay: Inhibition of mPGES1 in IL1-beta induced human A549 cell microsomal membrane at 10 uM assessed as enzyme residual activity by PGE2 formation assay relative to untreated control; format: microsomes; settings: Microsome
T2 sequence (whole entry): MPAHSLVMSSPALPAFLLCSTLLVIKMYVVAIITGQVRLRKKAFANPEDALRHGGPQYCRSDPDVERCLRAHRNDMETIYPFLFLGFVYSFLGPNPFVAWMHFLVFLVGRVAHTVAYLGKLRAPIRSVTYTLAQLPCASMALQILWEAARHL
Outline: (§1)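 Microsomes from A549 cells treated with IL-1β (1 ng/ml, 72 h) were used at 50 µg/ml in 0.1 M potassium phosphate pH 7.4 with 2.5 mM glutathione. Compound (DMSO 1% final) was preincubated 15 min at 4 °C, then PGH2 was added (20 µM final) for 1 min at 4 °C.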

Prostaglandin E synthase [3] = target: T3, Prostaglandin E synthase (Homo sapiens, UniProt O14684); assay: Inhibition of mPGES1 in IL1-beta induced human A549 cell microsomal membrane assessed as blockade of conversion of PGH2 to PGE2; format: microsomes, Microsome; outline: as §1
T3 sequence (O14684 whole entry): T2 sequence (whole entry)

[4] = target: T2, Prostaglandin E synthase (Homo sapiens); assay: Inhibition of mPGES1 in IL1-beta induced human A549 cells assessed as PGE2 production at 5 uM preincubated for 10 mins; format: cell-based
Outline: (§2)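 Intact IL-1β-induced A549 cells (4×10^6/ml PBS, 1 mM CaCl2) were preincubated with compound (DMSO ≤0.3%) for 10 min at 37 °C. They were then stimulated with 2.5 µM A23187 plus 1 µM AA and [3H]AA (18.4 kBq) for 15 min, and the reaction was stopped on ice. [3H]PGE2 was separated by RP-18 SPE/HPLC and counted by liquid scintillation.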

[5] = target: T2, Prostaglandin E synthase (Homo sapiens); assay: Inhibition of mPGES1 in IL1-beta induced human A549 cells assessed as PGE2 production at 30 uM preincubated for 10 mins; format: cell-based; design: scale not given: the % may be the effect or the level left
Outline: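 Intact IL-1β-induced A549 cells (4×10^6/ml PBS, 1 mM CaCl2) were preincubated with compound (DMSO ≤0.3%) for 10 min at 37 °C. [3H]PGE2 was separated by RP-18 SPE/HPLC and counted by liquid scintillation.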

[6] = target: Prostaglandin G/H synthase 1 (Homo sapiens) (UniProt P23219); assay: Inhibition of COX1 in platelets assessed as inhibition of 12-HHT formation up to 30 uM uM by RP-HPLC
Outline: (§3)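 Freshly isolated human platelets (10^8/ml PBS with 1 mM CaCl2) were preincubated with compound (DMSO ≤0.3%), then stimulated with 5 µM AA for 5 min at 37 °C. 12-HHT was extracted and quantified by RP-HPLC. Mean ± SE, n=3–5.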

[7] = target: T4, Prostaglandin G/H synthase 2 (Homo sapiens) (UniProt P35354); assay: Inhibition of COX2 in IL1-beta induced human A549 cells assessed as 6-keto-PGF1-alpha formation up to 30 uM preincubated for 15 mins by ELISA; format: cell-based
T4 sequence (whole entry): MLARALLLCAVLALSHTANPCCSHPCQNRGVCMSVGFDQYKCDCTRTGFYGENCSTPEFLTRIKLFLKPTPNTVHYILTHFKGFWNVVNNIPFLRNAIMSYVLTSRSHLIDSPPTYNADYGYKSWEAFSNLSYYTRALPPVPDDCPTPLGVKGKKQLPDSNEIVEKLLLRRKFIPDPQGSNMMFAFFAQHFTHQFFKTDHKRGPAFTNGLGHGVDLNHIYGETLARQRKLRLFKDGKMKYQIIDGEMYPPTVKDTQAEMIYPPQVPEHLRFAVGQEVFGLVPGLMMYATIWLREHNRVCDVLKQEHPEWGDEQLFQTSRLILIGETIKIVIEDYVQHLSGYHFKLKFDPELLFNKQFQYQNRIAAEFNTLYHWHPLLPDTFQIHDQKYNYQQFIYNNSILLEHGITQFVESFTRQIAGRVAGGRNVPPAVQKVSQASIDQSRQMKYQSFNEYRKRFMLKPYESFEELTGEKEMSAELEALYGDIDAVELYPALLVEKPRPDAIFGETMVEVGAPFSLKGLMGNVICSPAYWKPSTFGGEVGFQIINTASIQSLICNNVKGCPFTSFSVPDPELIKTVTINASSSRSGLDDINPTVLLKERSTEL
Outline: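 A549 cells were induced with IL-1β (1 ng/ml, 72 h, 2% FCS). Cells at 5×10^6 per ml PBS with 1 mM CaCl2 were preincubated 15 min at 37 °C, then given 30 µM AA for 15 min at 37 °C, and the reaction was stopped on ice. Released 6-keto PGF1α was measured by monoclonal-antibody ELISA with β-galactosidase tracer read at 550 nm.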

Prostaglandin E synthase [8] = target: T3, Prostaglandin E synthase; assay: Inhibition of mPGES1 in IL1-beta induced human A549 cells assessed as PGE2 production preincubated for 10 mins; format: cell-based; settings: read-out: IC50; outline: as §2
A549 = assay: Toxicity in human A549 cells assessed as reduction of cell viability by MTT assay; format: cell-based
Outline: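 A549 cells (4×10^4 per 100 µl) were plated for 16 h, then exposed to compounds at 30 µM (DMSO ≤0.3%) for 5 h. MTT was added for 4 h, formazan was solubilized in 10% SDS/20 mM HCl, and absorbance at 595 nm was read relative to vehicle-treated cells.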

[9] = target: Prostaglandin G/H synthase 1 (Homo sapiens) (UniProt P23219); assay: Inhibition of COX1 in platelets assessed as inhibition of 12-HHT formation at 10 uM by RP-HPLC; outline: as §3
Rattus norvegicus [10] = assay: Antiinflammatory activity in Wistar Han rat assessed as LTB4 level at 4 mg/kg, ip administered 30 mins before carrageenan challenge (reference value: 1.17 +/- 0.21 ng); format: functional; settings: route intraperitoneal
Rattus norvegicus [11] = assay: Antiinflammatory activity in Wistar Han rat assessed as PGE2 level at 4 mg/kg, ip administered 30 mins before carrageenan challenge (reference value: 2.79 +/-0.39 ng); format: functional; settings: route intraperitoneal
Rattus norvegicus [12] = assay: Antiinflammatory activity in Wistar Han rat assessed as reduction in inflammatory cell numbers at 4 mg/kg, ip administered 30 mins before carrageenan challenge; format: functional, organism-based; design: dose 4 mg/kg
Mus musculus [13] = assay: Antiinflammatory activity in CD1 mouse assessed as inhibition of carrageenan-induced paw edema at 0.25 mg/kg, ip administered 30 mins before carrageenan challenge relative to untreated control; format: functional; settings: route intraperitoneal
Outline: (§4)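 Male adult CD1 mice, n=10 per group, given the compound ip (vehicle 2% DMSO) 30 min before subplantar 1% λ-carrageenan in saline (0.05 ml). Paw volume was measured double blind by hydroplethysmometer just before injection and at 2, 4 and 6 h. Inhibition was taken at the 4 h reading versus vehicle.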

Mus musculus [14] = assay: Antiinflammatory activity in CD1 mouse assessed as inhibition of carrageenan-induced paw edema at 4 mg/kg, ip administered 30 mins before carrageenan challenge relative to untreated control; format: functional; settings: route intraperitoneal; outline: as §4
Mus musculus [15] = assay: Antiinflammatory activity in CD1 mouse assessed as inhibition of carrageenan-induced paw edema at 1 mg/kg, ip administered 30 mins before carrageenan challenge relative to untreated control; format: functional; settings: route intraperitoneal; outline: as §4
Rattus norvegicus [16] = assay: Antiinflammatory activity in Wistar Han rat assessed as reduction in exudate volume at 4 mg/kg, ip administered 30 mins before carrageenan challenge; format: functional, organism-based; design: dose 4 mg/kg
Rattus norvegicus [17] = assay: Antiinflammatory activity in Wistar Han rat assessed as 6-Keto PGF1alpha level at 4 mg/kg, ip administered 30 mins before carrageenan challenge (reference value: 3.00 +/- 1.02 ng); format: functional; settings: route intraperitoneal
[18] = target: T2, Prostaglandin E synthase (Homo sapiens); settings: A549, Microsome, 3 uM
[19] = target: T2, Prostaglandin E synthase (Homo sapiens); settings: A549, Microsome, 0.3 uM
[20] = target: T2, Prostaglandin E synthase (Homo sapiens); settings: A549, Microsome, 30 uM
[21] = target: T2, Prostaglandin E synthase (Homo sapiens); settings: A549, Microsome, 3 uM; remark: listed apart in the source

Chain of Prostaglandin G/H synthase 1 (Homo sapiens) (P23219 whole entry): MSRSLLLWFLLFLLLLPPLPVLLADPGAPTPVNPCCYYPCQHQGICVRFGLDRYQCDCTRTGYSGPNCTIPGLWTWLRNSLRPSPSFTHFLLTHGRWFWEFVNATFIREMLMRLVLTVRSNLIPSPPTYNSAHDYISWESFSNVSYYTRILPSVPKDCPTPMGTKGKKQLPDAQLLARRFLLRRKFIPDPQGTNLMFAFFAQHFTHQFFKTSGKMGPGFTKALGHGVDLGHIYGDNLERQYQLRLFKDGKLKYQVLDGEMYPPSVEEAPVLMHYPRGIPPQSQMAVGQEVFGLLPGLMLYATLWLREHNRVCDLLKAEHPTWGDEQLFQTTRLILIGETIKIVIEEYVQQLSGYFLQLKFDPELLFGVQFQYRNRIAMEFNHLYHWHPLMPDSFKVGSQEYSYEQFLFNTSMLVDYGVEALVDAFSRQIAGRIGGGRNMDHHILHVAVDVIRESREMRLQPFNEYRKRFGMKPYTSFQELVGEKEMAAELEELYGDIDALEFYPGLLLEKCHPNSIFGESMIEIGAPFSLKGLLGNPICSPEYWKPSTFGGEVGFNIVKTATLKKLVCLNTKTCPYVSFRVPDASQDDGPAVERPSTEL

Compound: CCOC(=O)c1c(Cc2cccc(Cl)c2)[nH]c2c1cc(O)c1ccc(-c3ccccc3)cc12
- Activity [1]: 66%
- Activity [2]: 28%
- IC50 (Prostaglandin E synthase [3]): 2800 nM

Compound: Cc1ccc(-c2cc(C(F)(F)F)nn2-c2ccc(S(N)(=O)=O)cc2)cc1
- inhibition [4]: Active

Compound: CCOC(=O)c1c(Cc2ccccc2Cl)[nH]c2c1cc(O)c1ccccc12
- Activity [1]: 89%
- Activity [5]: 35%
- inhibition [6]: inactive
- Activity [2]: 14%
- inhibition [7]: inactive
- IC50 (Prostaglandin E synthase [3]): 100 nM
- IC50 (Prostaglandin E synthase [8]): 20500 nM

Compound: CCOC(=O)c1c(Nc2cccc(Cl)c2)[nH]c2ccc(O)cc12
- Activity [2]: 83%

Compound: CCOC(=O)c1c(Cc2cccc(Cl)c2)[nH]c2c1cc(O)c1cc(OC)c(OC)cc12
- inhibition [1]: inactive

Compound: CCOC(=O)c1c(Cc2cccc(Cl)c2)[nH]c2c1cc(O)c1ccccc12
- Activity [1]: 12%
- Activity (A549): Non-toxic
- inhibition [9]: 43%
- Activity (Rattus norvegicus [10]): 0.6 ng
- Activity (Rattus norvegicus [11]): 1.3 ng
- inhibition (Rattus norvegicus [12]): Active
- inhibition in vivo at 0.25 mg/kg (Mus musculus [13]): 37%
- inhibition in vivo at 4 mg/kg (Mus musculus [14]): 61%
- inhibition [7]: inactive
- inhibition in vivo at 1 mg/kg (Mus musculus [15]): 53%
- inhibition (Rattus norvegicus [16]): Active
- Activity (Rattus norvegicus [17]): 2.02 ng

Compound: CC(C)c1ccc2c(c1)c(SC(C)(C)C)c(CC(C)(C)C(=O)O)n2Cc1ccc(Cl)cc1
- Activity [1]: 42%
- inhibition [18]: Active
- Activity [5]: 37%
- inhibition [19]: inactive
- inhibition [20]: 82%
- inhibition [21]: Active

Compound: CCOC(=O)c1c(CCc2cccc(Cl)c2)[nH]c2c1cc(O)c1ccccc12
- Activity [2]: 57%

Compound: CCOC(=O)c1c(Cc2cccc(F)c2)[nH]c2c1cc(O)c1ccccc12
- inhibition [1]: inactive
- Activity [2]: 5%
- IC50 (Prostaglandin E synthase [3]): 500 nM
